The target in assay [1] is T1, Beta-galactoside alpha-2,6-sialyltransferase 1 (Homo sapiens) (UniProt P15907).
T1 sequence (whole entry): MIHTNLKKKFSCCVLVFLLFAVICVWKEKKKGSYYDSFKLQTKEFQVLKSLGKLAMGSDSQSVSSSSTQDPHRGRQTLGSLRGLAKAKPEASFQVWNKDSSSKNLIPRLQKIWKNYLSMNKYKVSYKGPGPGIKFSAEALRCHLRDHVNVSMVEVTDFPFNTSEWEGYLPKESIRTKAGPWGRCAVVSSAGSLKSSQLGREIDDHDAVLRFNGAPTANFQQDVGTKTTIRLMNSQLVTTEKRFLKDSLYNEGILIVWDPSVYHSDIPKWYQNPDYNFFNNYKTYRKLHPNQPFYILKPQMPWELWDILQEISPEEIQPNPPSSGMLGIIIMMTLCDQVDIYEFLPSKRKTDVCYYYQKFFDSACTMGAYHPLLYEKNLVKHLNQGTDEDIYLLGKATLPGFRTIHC
Nature of the assay: Inhibition of recombinant human ST6Gal I at 10 uM incubated for 1 hrs in the presence of CMP-Neu5Ac as donor and LacNAc as acceptor by luminescence based CMP-Glo assay relative to control. The method in brief: (§1)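 Human enzyme reaction with 1 mM acceptor and 100 μM CMP-Neu5Ac donor. Test agent at 10 or 100 μM, incubated for a single hour. CMP formed as by-product was converted in a luciferase reaction, and luminescence, linear with CMP concentration, was read. Percent inhibition was calculated against control.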

The target in assay [2] is T2, CMP-N-acetylneuraminate-beta-galactosamide-alpha-2,3-sialyltransferase 1 (Homo sapiens) (UniProt Q11201).
T2 sequence (whole entry): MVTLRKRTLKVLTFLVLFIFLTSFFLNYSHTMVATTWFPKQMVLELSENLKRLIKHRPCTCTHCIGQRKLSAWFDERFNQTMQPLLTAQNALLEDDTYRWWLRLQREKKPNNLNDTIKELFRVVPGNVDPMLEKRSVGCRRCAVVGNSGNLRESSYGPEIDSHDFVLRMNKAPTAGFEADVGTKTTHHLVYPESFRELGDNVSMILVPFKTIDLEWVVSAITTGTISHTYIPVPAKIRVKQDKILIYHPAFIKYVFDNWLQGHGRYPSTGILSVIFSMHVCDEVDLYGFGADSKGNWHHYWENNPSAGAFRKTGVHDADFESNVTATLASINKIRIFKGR
Nature of the assay: Inhibition of recombinant human ST3Gal I at 100 uM incubated for 1 hrs in the presence of CMP-Neu5Ac as donor and Gal-beta1,3-GalNAc as acceptor by luminescence based CMP-Glo assay relative to control. In short, it runs like this: as §1

The target in assay [3] is T1, Beta-galactoside alpha-2,6-sialyltransferase 1 (Homo sapiens). Kind of assay: Inhibition of recombinant human ST6Gal I at 100 uM incubated for 1 hrs in the presence of CMP-Neu5Ac as donor and LacNAc as acceptor by luminescence based CMP-Glo assay relative to control. In short, it runs like this: as §1
The target in assay [4] is T3, Beta-galactoside alpha-2,6-sialyltransferase 1 (Homo sapiens, UniProt P15907).
T3 sequence (P15907 whole entry): T1 sequence (whole entry)
Nature of the assay: Inhibition of recombinant human ST6Gal I incubated for 1 hrs in the presence of CMP-Neu5Ac as donor and LacNAc as acceptor by luminescence based CMP-Glo assay. The method in brief:
(§2)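 For hST6Gal I, the Km for CMP-Neu5Ac was determined with acceptor held at 1 mM. Ki was determined only for agents exceeding 50% inhibition at 10 μM in the screen (1 mM acceptor, 100 μM donor). Read-out was luciferase-coupled luminescence of released CMP after a single-hour incubation.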

Assay [5] has as its target T1, Beta-galactoside alpha-2,6-sialyltransferase 1 (Homo sapiens). Nature of the assay: Ratio of Km for Substrate activity at recombinant human ST6Gal I to Ki for inhibition of recombinant human ST6Gal I at 10 uM incubated for 1 hrs in the presence of CMP-Neu5Ac as donor and LacNAc as acceptor. The method in brief: as §2

pKi: −log10 of the molar value.

`O=c1ccn([C@@H]2O[C@H](COCc3cn(C(c4cccc(C(F)(F)F)c4)P(=O)(O)O)nn3)[C@@H](O)[C@H]2O)c(=O)[nH]1` (single isomer, unassigned; form 1): the inhibition in assay [1] amounted to 23%.

With `O=c1ccn([C@@H]2O[C@H](Cn3cc(C(O)c4cccc(Oc5ccccc5)c4)nn3)[C@@H](O)[C@H]2O)c(=O)[nH]1` (some centres undefined), the inhibition in assay [2] was 43%; in assay [3], 84%. For `O=c1ccn([C@@H]2O[C@H](COCc3cn(C(c4ccc(F)c(Oc5ccccc5)c4)P(=O)(O)O)nn3)[C@@H](O)[C@H]2O)c(=O)[nH]1` (stereo in doubt; 13c-(s)) [listing 1 of 2 here], in assay [4], the pKi was 5.22. `O=c1ccn([C@@H]2O[C@H](COCc3cn(C(c4ccc(F)cc4)P(=O)(O)O)nn3)[C@@H](O)[C@H]2O)c(=O)[nH]1` (stereo in doubt; 13d-(l)): the inhibition in assay [1] is 45%.

As for `O=c1ccn([C@@H]2O[C@H](COCc3cn(C(c4csc5ccccc45)P(=O)(O)O)nn3)[C@@H](O)[C@H]2O)c(=O)[nH]1` (stereo in doubt; 13g-(s)), the inhibition in assay [1] was found to be 25%. With `O=c1ccn([C@@H]2O[C@H](COCc3cn(C(c4cccc(OC5CCCC5)c4)P(=O)(O)O)nn3)[C@@H](O)[C@H]2O)c(=O)[nH]1` (single isomer, unassigned), the inhibition in assay [1] was found to be 41%. For `O=c1ccn([C@@H]2O[C@H](COCc3cn(C(c4cccc(OC(F)(F)C(F)F)c4)P(=O)(O)O)nn3)[C@@H](O)[C@H]2O)c(=O)[nH]1` (stereo in doubt; 13f-(l)) [listing 1 of 2 here], the pKi in assay [4] is 5.47.

`O=c1ccn([C@@H]2O[C@H](COCc3cn(C(c4cccc(Oc5ccccc5)c4)P(=O)(O)O)nn3)[C@@H](O)[C@H]2O)c(=O)[nH]1` (stereo in doubt; 13a-(s)) [listing 1 of 2 here]: the inhibition in assay [1] was determined as 62%; in assay [2], 28%. The Ratio in assay [5] came out at 1.

As to `O=c1ccn([C@@H]2O[C@H](COCc3cn(C(c4ccc(F)c(Oc5ccccc5)c4)P(=O)(O)O)nn3)[C@@H](O)[C@H]2O)c(=O)[nH]1` (stereo in doubt; 13c-(l)) [listing 1 of 2 here], the inhibition turned out to be 59% in assay [1] and 9% in assay [2]. Also, in assay [5], the Ratio amounted to 1.1. On to `O=c1ccn([C@@H]2O[C@H](COCc3cn(C(c4ccc(F)c(Oc5ccccc5)c4)P(=O)(O)O)nn3)[C@@H](O)[C@H]2O)c(=O)[nH]1` (stereo in doubt; 13c-(l)) [listing 2 of 2 here], for which the pKi in assay [4] is 4.47. For the compound `O=c1ccn([C@@H]2O[C@H](COCc3cn(C(c4cccc(OC(F)(F)C(F)F)c4)P(=O)(O)O)nn3)[C@@H](O)[C@H]2O)c(=O)[nH]1` (stereo in doubt; 13f-(l)) [listing 2 of 2 here], the inhibition stood at 78% in assay [1] and 39% in assay [2]. Also, in assay [5], the Ratio turned out to be 11. In the case of `O=c1ccn([C@@H]2O[C@H](COCc3cn(C(c4ccc(F)c(Oc5ccccc5)c4)P(=O)(O)O)nn3)[C@@H](O)[C@H]2O)c(=O)[nH]1` (stereo in doubt; 13c-(s)) [listing 2 of 2 here], the values for the inhibition in assay [1] and in assay [2] were 57% and 43%, respectively. The Ratio in assay [5] came to 6. In the case of `O=c1ccn([C@@H]2O[C@H](COCc3cn(C(c4cccc(Oc5ccccc5)c4)P(=O)(O)O)nn3)[C@@H](O)[C@H]2O)c(=O)[nH]1` (stereo in doubt; 13a-(l)) [listing 1 of 2 here], the inhibition in assay [1] came to 26%; in assay [2], 2%. Also, the Ratio in assay [5] stood at 0.7. As to `O=c1ccn([C@@H]2O[C@H](COCc3cn(C(c4cccc(Oc5ccccc5)c4)P(=O)(O)O)nn3)[C@@H](O)[C@H]2O)c(=O)[nH]1` (stereo in doubt; 13a-(s)) [listing 2 of 2 here], the pKi in assay [4] is 4.40. Turning to `O=c1ccn([C@@H]2O[C@H](COCc3cn(C(c4cccc(OC(F)(F)C(F)F)c4)P(=O)(O)O)nn3)[C@@H](O)[C@H]2O)c(=O)[nH]1` (single isomer, unassigned) [listing 1 of 2 here], the results for the inhibition in assay [1] and in assay [2] were 65% and 49%, respectively. Further, the Ratio in assay [5] worked out at 5.6. With `O=c1ccn([C@@H]2O[C@H](COCc3cn(C(c4cccc(OC5CCCC5)c4)P(=O)(O)O)nn3)[C@@H](O)[C@H]2O)c(=O)[nH]1` (stereo in doubt; 13b-(l)), the inhibition in assay [1] was 10%. As for `O=c1ccn([C@@H]2O[C@H](COCc3cn(C(c4csc5ccccc45)P(=O)(O)O)nn3)[C@@H](O)[C@H]2O)c(=O)[nH]1` (stereo in doubt; 13g-(l)), the inhibition in assay [1] turned out to be 21%. Regarding `O=c1ccn([C@@H]2O[C@H](COCc3cn(C(c4cccc(C(F)(F)F)c4)P(=O)(O)O)nn3)[C@@H](O)[C@H]2O)c(=O)[nH]1` (single isomer, unassigned; form 2), in assay [1], the inhibition was 39%. Turning to `O=c1ccn([C@@H]2O[C@H](COCc3cn(C(c4cccc(OC(F)(F)C(F)F)c4)P(=O)(O)O)nn3)[C@@H](O)[C@H]2O)c(=O)[nH]1` (single isomer, unassigned) [listing 2 of 2 here], in assay [4], the pKi was 5.17.

As to `O=c1ccn([C@@H]2O[C@H](COCc3cn(C(c4ccc(F)cc4)P(=O)(O)O)nn3)[C@@H](O)[C@H]2O)c(=O)[nH]1` (single isomer, unassigned), in assay [1], the inhibition was 44%.

For `O=c1ccn([C@@H]2O[C@H](COCc3cn(C(c4cccc(Oc5ccccc5)c4)P(=O)(O)O)nn3)[C@@H](O)[C@H]2O)c(=O)[nH]1` (stereo in doubt; 13a-(l)) [listing 2 of 2 here], in assay [4], the pKi is 4.30.

The inhibition is the drop in the measured response relative to a control, in per cent. Broadly, the pKi is the Ki on a negative log10 scale, so that one unit is a factor of ten.
